Converted amounts (≈) assume the structure as drawn.
How the values were obtained:
Type in all cases: functional
[1] = system: Candida; test: Tested In vitro for antifungal activity against Candida species. at pH 7.2
Summary of the method: (§1)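 Liquid serial-dilution MIC against 3 freshly isolated clinical Candida strains (two C. glabrata, one C. krusei) in Sabouraud broth at pH 7.2 or 5.8. Inoculum was 10³/mL after 18 h pre-culture at 37 °C, read at 24 h, 37 °C. Range was 0.25–256 μg/mL. Endpoint was no visible growth versus a DMSO/water blank.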

[2] = system: Candida; test: Tested in vitro for antifungal activity against Candida species. at pH 5.8; summary of the method: as §1
[3] = system: Candida; test: Tested in vitro for antifungal activity against Candida species. at pH 5.8 (percent of resistant species at 256 ug/mL)
Summary of the method: (§2)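 Broth serial-dilution test in Sabouraud broth at pH 7.2 or 5.8, against 3 fresh clinical non-albicans isolates (two C. glabrata, one C. krusei). Inocula were 10³/mL, pre-grown 18 h at 37 °C. Compound was twofold-diluted over 0.25–256 µg/mL and read at 24 h, 37 °C for visible growth.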

[4] = system: Candida; test: Tested In vitro for antifungal activity against Candida species. at pH 7.2; (percent of resistant species at 256 ug/mL); summary of the method: as §2
[5] = system: Candida; test: Tested in vitro for antifungal activity against Candida species. at pH 5.8; range is from 4 to 16
Summary of the method: (§3)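 Fresh clinical isolates (two C. glabrata, one C. krusei) were pre-grown 18 h at 37 °C in Sabouraud dextrose broth. Broth double-dilution was run in Sabouraud broth at pH 5.8 or 7.2 over 0.25–256 µg/mL from a DMSO/water stock, with 10³/mL inoculum.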

[6] = system: Candida albicans; test: In vitro antifungal activity against 40 strains of Candida albicans at pH 5.8; (percent of resistant species at 256 ug/mL)
Summary of the method: (§4)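 Broth serial-dilution test in Sabouraud broth at pH 7.2 or 5.8, against 40 fresh clinical C. albicans isolates from hospitalized patients. Inocula were 10³/mL, pre-grown 18 h at 37 °C in Sabouraud dextrose broth. Compound from a DMSO/water stock was twofold-diluted over 0.25–256 µg/mL. Visible growth was read at 24 h, 37 °C.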

[7] = target: Lanosterol 14-alpha demethylase (Candida albicans (strain SC5314 / ATCC MYA-2876) (Yeast), UniProt P10613); test: Anticandida activity- (MIC90 compound) / (MIC90 bifonazole)
[8] = system: Candida albicans; test: In vitro antifungal activity against 40 strains of Candida albicans at pH 5.8
Summary of the method: (§5)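 Broth serial-dilution MIC against 40 clinical C. albicans isolates from hospitalized patients, grown in Sabouraud broth at pH 7.2 or 5.8. Cells were pre-grown 18 h at 37 °C, inoculated at 10³/mL, and read at 24 h, 37 °C. Doubling dilutions ran 0.25–256 μg/mL from a DMSO/water solution. MIC was the lowest concentration with no visible growth against a DMSO/water blank.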

[9] = system: Candida albicans; test: In vitro antifungal activity against 40 strains of Candida albicans at pH 7.2; (percent of resistant species at 256 ug/mL); summary of the method: as §4
[10] = system: Candida; test: Tested In vitro for antifungal activity against Candida species. at pH 7.2; (range is from 8 to 128); summary of the method: as §1
[11] = system: Candida albicans; test: In vitro antifungal activity against 40 strains of Candida albicans at pH 7.2; summary of the method: as §5
[12] = system: Candida albicans; test: In vitro antifungal activity against 40 strains of Candida albicans at pH 5.8; (range is from 1 to 32); summary of the method: as §5
[13] = system: Candida albicans; test: In vitro antifungal activity against 40 strains of Candida albicans at pH 7.2; minimum inhibitory concentration (range is from 4 to 64); summary of the method: as §5
[14] = system: Candida albicans; test: In vitro antifungal activity against Candida albicans (40 strains) at pH 7.2,(percent of resistant species at 256 ug/mL); summary of the method: as §4
[15] = system: Candida albicans; test: In vitro antifungal activity against Candida albicans (40 strains) at pH 5.8,(percent of resistant species at 256 ug/mL); summary of the method: as §4
[16] = system: Candida; test: Tested in vitro for antifungal activity against Candida species. at pH 7.2 (percent of resistant species at 256 ug/mL); summary of the method: as §2
[17] = system: Candida; test: Tested in vitro for antifungal activity against Candida species. at pH 7.2; summary of the method: as §3
[18] = system: Candida; test: (§6) In vitro antifungal activity against 40 strains at pH 5.8,(percent of resistant species at 256 ug/mL); summary of the method: as §4
[19] = system: Candida; test: Tested in vitro for antifungal activity against Candida species. at pH 7.2 (value ranges from 0.5 to 8); summary of the method: as §3
[20] = system: Candida albicans; test: In vitro antifungal activity against Candida albicans (40 strains) at pH 7.2(value ranges from 0.5 to 32); summary of the method: as §5
[21] = system: Candida albicans; test: Tested in vitro for antifungal activity against Candida albicans at pH 5.8; summary of the method: as §5
[22] = system: Candida albicans; test: Tested in vitro for antifungal activity against Candida albicans at pH 5.8 (range 1-8); summary of the method: as §5
[23] = system: Candida albicans; test: In vitro antifungal activity against Candida albicans (40 strains) at pH 7.2; summary of the method: as §5
[24] = system: Candida albicans; test: Tested In vitro for antifungal activity at pH 5.8
[25] = system: Candida; test: Tested In vitro for antifungal activity against candida Spp (Candida glabrata, Candida krusei) at pH 7.2
Summary of the method: (§7)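 Inocula were 10³/mL, pre-grown 18 h at 37 °C. MIC is the lowest concentration with no visible growth versus a blank at 24 h, 37 °C. The mean MIC is ΣMICi over the strain number; MIC50/MIC90 are also reported.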

[26] = system: Candida albicans; test: as §6; summary of the method: as §4
[27] = system: Candida albicans; test: In vitro antifungal activity against 40 strains at pH 7.2, (percent of resistant species at 256 ug/mL); summary of the method: as §4
[28] = system: Candida; test: Tested in vitro for antifungal activity against candida Spp (Candida glabrata, Candida krusei) at pH 7.2 (percent of resistant species at 256 ug/mL); summary of the method: as §2
[29] = system: Candida albicans; test: In vitro antifungal activity against 40 strains at pH 7.2 minimum inhibitory concentration
Summary of the method: (§8)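 Inocula were 10³/mL, pre-grown 18 h at 37 °C. MIC is the lowest concentration with no visible growth versus a DMSO/water blank at 24 h, 37 °C. The mean MIC is ΣMICi over the total strain number; MIC50/MIC90 cover 50%/90% of strains.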

[30] = system: Candida; test: Tested In vitro for antifungal activity against candida Spp (Candida glabrata, Candida krusei) at pH 5.8; summary of the method: as §7
[31] = system: Candida albicans; test: In vitro antifungal activity against 40 strains at pH 7.2; summary of the method: as §8
[32] = system: Candida; test: In vitro antifungal activity against candida Spp (Candida glabrata, Candida krusei) at pH 5.8,(percent of resistant species at 256 ug/mL); summary of the method: as §2

Lanosterol 14-alpha demethylase, sequence (P10613 whole entry): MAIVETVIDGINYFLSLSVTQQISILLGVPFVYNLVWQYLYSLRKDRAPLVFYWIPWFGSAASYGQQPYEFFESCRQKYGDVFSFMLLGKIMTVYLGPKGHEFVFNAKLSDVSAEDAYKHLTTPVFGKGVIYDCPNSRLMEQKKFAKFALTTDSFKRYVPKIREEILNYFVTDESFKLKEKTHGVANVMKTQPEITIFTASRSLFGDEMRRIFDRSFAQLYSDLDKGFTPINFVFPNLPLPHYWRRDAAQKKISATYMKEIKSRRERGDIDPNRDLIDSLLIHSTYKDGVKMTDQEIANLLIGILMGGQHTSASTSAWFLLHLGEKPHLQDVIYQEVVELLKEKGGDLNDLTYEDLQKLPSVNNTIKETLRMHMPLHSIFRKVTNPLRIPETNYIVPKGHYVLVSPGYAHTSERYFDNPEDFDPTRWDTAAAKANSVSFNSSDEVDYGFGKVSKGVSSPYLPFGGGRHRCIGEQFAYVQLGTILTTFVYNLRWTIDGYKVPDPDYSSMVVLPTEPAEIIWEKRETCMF

SMILES: CSc1ccc(-c2c[nH]cc2[C@H](c2ccc(Cl)cc2Cl)n2ccnc2)cc1
- MIC [1]: 66.6 µg/mL (≈ 161 µM)
- MIC50 [1]: 64 µg/mL (≈ 154 µM)
- MIC90 [1]: 128 µg/mL (≈ 309 µM)
- MIC [2]: 9.3 µg/mL (≈ 22.4 µM)
- MIC50 [2]: 8 µg/mL (≈ 19.3 µM)
- MIC90 [2]: 16 µg/mL (≈ 38.6 µM)
- Resistance [3]: 0%
- Resistance [4]: 0%
- Range [5]: 16 µg/mL
- Resistance [6]: 0%
- Ratio [7]: 3
- MIC [8]: 7 µg/mL (≈ 16.9 µM)
- MIC50 [8]: 4 µg/mL (≈ 9.65 µM)
- MIC90 [8]: 8 µg/mL (≈ 19.3 µM)
- Resistance [9]: 0%
- Range [10]: 128 µg/mL
- MIC [11]: 9.14 µg/mL (≈ 22.1 µM)
- MIC50 [11]: 4 µg/mL (≈ 9.65 µM)
- MIC90 [11]: 8 µg/mL (≈ 19.3 µM)
- Range [12]: 32 µg/mL
- Range [13]: 64 µg/mL

SMILES: Clc1ccc(-c2c[nH]cc2[C@H](c2ccc(Cl)cc2Cl)n2ccnc2)cc1
- Resistance [14]: 0%
- MIC [2]: 6 µg/mL (≈ 14.9 µM)
- MIC50 [2]: 8 µg/mL (≈ 19.9 µM)
- MIC90 [2]: 64 µg/mL (≈ 159 µM)
- Range [2]: 64 µg/mL
- Resistance [15]: 0%
- Ratio [7]: 0.8
- Resistance [16]: 0%
- MIC [17]: 5.01 µg/mL (≈ 12.4 µM)
- MIC50 [17]: 8 µg/mL (≈ 19.9 µM)
- MIC90 [17]: 8 µg/mL (≈ 19.9 µM)
- Resistance [18]: 0%
- Range [19]: 8 µg/mL
- Range [20]: 32 µg/mL
- MIC [21]: 3.6 µg/mL (≈ 8.94 µM)
- MIC50 [21]: 1 µg/mL (≈ 2.48 µM)
- MIC90 [21]: 2 µg/mL (≈ 4.97 µM)
- Range [22]: 8 µg/mL
- MIC [23]: 2.14 µg/mL (≈ 5.31 µM)
- MIC50 [23]: 2 µg/mL (≈ 4.97 µM)
- MIC90 [23]: 4 µg/mL (≈ 9.93 µM)

SMILES: CC(=O)N1CCN(c2ccc(OCC3COC(Cn4ccnc4)(c4ccc(Cl)cc4Cl)O3)cc2)CC1 (stereo not given) [KETOCONAZOLE]
- MIC [24]: 6.35 µg/mL (≈ 11.9 µM)
- Range [24]: <0.25 µg/mL
- MIC [25]: 8.6 µg/mL (≈ 16.2 µM)
- MIC50 [25]: 8 µg/mL (≈ 15.1 µM)
- MIC90 [25]: 16 µg/mL (≈ 30.1 µM)
- Range [25]: 2 µg/mL
- Resistance [26]: 0%
- Resistance [27]: 0%
- Resistance [28]: 0%
- Range [29]: 2 µg/mL
- MIC [30]: 6.53 µg/mL (≈ 12.3 µM)
- MIC50 [30]: 32 µg/mL (≈ 60.2 µM)
- MIC90 [30]: 128 µg/mL (≈ 241 µM)
- Range [30]: <0.25 µg/mL
- MIC [31]: 9.26 µg/mL (≈ 17.4 µM)
- MIC50 [31]: 8 µg/mL (≈ 15.1 µM)
- MIC90 [31]: 32 µg/mL (≈ 60.2 µM)
- Resistance [32]: 0%
